In brackets after ≈: the same amount, converted by molar mass.
What was measured:
[1] = system: Human immunodeficiency virus 1; test: Antiviral activity against HIV-1 IIIB induced cytopathic effect in de novo infected MT-4 cells; format: functional, organism-based; conditions: Human immunodeficiency virus 1, MT4
Procedure, shortened: (§1)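 MT4 cells were infected de novo with HIV-1 IIIB or HIV-2 EHO, and compound was added after adsorption. Mock-infected cells were run in parallel. After 5 days, viability was read spectrophotometrically by in situ MTT reduction.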

[2] = target: T1, Human immunodeficiency virus type 1 protease (Human immunodeficiency virus 1, UniProt Q72874); test: Inhibition of HIV-1 proteinase was assayed in infected MT-4 cells; format: cell-based, MT4
MT4 [3] = test: Antiviral activity for inhibition of HIV-2 proteinase was assayed in infected MT-4 cells; format: functional, cell-based; conditions: Homo sapiens
[4] = Area Under Curve was measured by ploting the graph between concentration verses time; format: ADME
Procedure, shortened: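 Female Balb/c mice (n = 2 per time point) were fasted 24 h before and throughout the study, with water ad libitum. Compound was given by oral gavage at 125 mg/kg in a microemulsion formulation. Plasma levels were measured by solid-phase extraction and HPLC.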

[5] = Inhibitory concentration against HIV-1 strain IIIB infected T4 lymphocytes; format: functional, cell-based
Procedure, shortened: (§2)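 T4-lymphocytes were purified from healthy donor human […] and stimulated with PHA. Cells were infected with HIV-1 IIIB or HIV-2 MS and kept in IL-2 medium. Compound was added after stimulation and virus adsorption. Every 3-4 days, half the supernatant was replaced with fresh IL-2 medium containing compound.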

Cathepsin D = Cathepsin D (Homo sapiens, UniProt P07339); test: The compound was tested for inhibition of Human Cathepsin D
Sequence of Cathepsin D (P07339 65-162 limits assumed): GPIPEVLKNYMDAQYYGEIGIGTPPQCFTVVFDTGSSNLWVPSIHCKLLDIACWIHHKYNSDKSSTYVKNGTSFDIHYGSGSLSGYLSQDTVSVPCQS
Sequence of Cathepsin D (P07339 169-412 limits assumed): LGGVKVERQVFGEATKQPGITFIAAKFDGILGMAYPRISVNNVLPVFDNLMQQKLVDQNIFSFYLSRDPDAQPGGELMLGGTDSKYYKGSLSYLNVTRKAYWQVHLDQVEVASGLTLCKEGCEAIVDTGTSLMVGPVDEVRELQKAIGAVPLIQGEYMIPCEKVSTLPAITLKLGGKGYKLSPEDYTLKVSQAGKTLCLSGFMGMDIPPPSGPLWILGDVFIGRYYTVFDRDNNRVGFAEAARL

[6] = Inhibitory concentration against HIV-2 strain MS infected T4 lymphocytes; format: functional, cell-based; procedure, shortened: as §2
[7] = Aqueous solubility in phosphate buffer of pH 7.4
[8] = target: T1, Human immunodeficiency virus type 1 protease; test: Compound was tested for inhibition of HIV-1 protease was assayed in infected MT-4 cells; format: cell-based, MT4
MT4 [9] = test: Antiviral activity against HIV-2 induced cytopathic effect in de novo infected MT-4 cells; format: functional, cell-based; conditions: Homo sapiens; procedure, shortened: as §1

Row | Structure (SMILES) | IC50 [1] [nM] | Ki [2] [nM] | other results
1 | CC(C)[C@H](NC(=O)OCc1ccccc1)C(=O)N[C@@H](Cc1ccccc1)[C@@H](O)[C@H]1NCc2cccc(c2)OCCOCCOCCNC(=O)[C@H](C(C)C)NC1=O | 211 | 7.7 | 
2 | CC(C)[C@H](NC(=O)OCc1ccccc1)C(=O)N[C@@H](Cc1ccccc1)[C@@H](O)[C@H]1NCc2ccc(cc2)OCCCCNC(=O)[C@H](C(C)C)NC1=O | 27 |  | 
3 | CC(C)[C@H](NC(=O)OCc1ccccc1)C(=O)N[C@@H](Cc1ccccc1)[C@@H](O)[C@H]1NCc2ccc(cc2)OCCOCCOCCNC(=O)[C@H](C(C)C)NC1=O | 16 | 6.9 | IC50 (MT4 [3]): 37 nM; AUC [4]: < 0.4 µM·h; IC50 [5]: 3.1 nM; IC50 (Cathepsin D): > 10000 nM; IC50 [6]: 17 nM
4 | CC(C)[C@@H]1NC(=O)[C@@H]([C@H](O)[C@H](Cc2ccccc2)NC(=O)OC(C)(C)C)NCc2cccc(c2)OCCOCCOCCNC1=O | 3000 | 208 | 
5 | CC(C)[C@@H]1NC(=O)[C@@H]([C@H](O)[C@H](Cc2ccccc2)NC(=O)[C@@H](NC(=O)OCc2ccccc2)C(C)(C)C)NCc2ccc(cc2)OCCOCCNC1=O | 15 | 8 | AUC [4]: 4.7 µM·h; IC50 (Cathepsin D): > 10000 nM
6 | CC(C)[C@H](NC(=O)OCc1ccccc1)C(=O)N[C@@H](Cc1ccccc1)[C@@H](O)[C@H]1NCc2ccc(cc2)OCCOCCNC(=O)[C@H](C(C)C)NC1=O | 21 | 7.9 | IC50 (Cathepsin D): > 10000 nM
7 | CC(C)[C@@H]1NC(=O)[C@@H]([C@H](O)[C@H](Cc2ccccc2)NC(=O)OC(C)(C)C)NCc2ccc(cc2)OCCOCCOCCNC1=O | 169 |  | 
8 | CC(C)[C@@H]1NC(=O)[C@@H]([C@H](O)[C@H](Cc2ccccc2)NC(=O)OC(C)(C)C)NCc2cccc(c2)OCCOCCNC1=O | 935 |  | 
9 | CC(C)[C@@H]1NC(=O)[C@@H]([C@H](O)[C@H](Cc2ccccc2)NC(=O)[C@@H](NC(=O)CSc2nncn2C)C(C)(C)C)NCc2ccc(cc2)OCCOCCNC1=O | > 3000 | 11.1 | solubility [7]: 1710 µM (≈ 1310 µg/mL)
10 | CC(C)[C@@H]1NC(=O)[C@@H]([C@H](O)[C@H](Cc2ccccc2)NC(=O)OC(C)(C)C)NCc2cccc(c2)OCCCCNC1=O | 335 |  | 

More lines, in order of falling IC50 [1], values ahead:

Row | IC50 [1] [nM] | Ki [2] [nM] | Structure (SMILES) | other results
11 | 1810 |  | CC(C)[C@@H]1NC(=O)[C@@H]([C@H](O)[C@H](Cc2ccccc2)NC(=O)OC(C)(C)C)NCc2ccc(cc2)OCCCCNC1=O | Ki [8]: 17 nM
12 | 1170 | 23.2 | CC(C)[C@@H]1NC(=O)[C@@H]([C@H](O)[C@H](Cc2ccccc2)NC(=O)OC(C)(C)C)NCc2ccc(cc2)OCCOCCOCCOCCNC1=O | 
13 | 450 | 14 | CC(C)[C@@H]1NC(=O)[C@@H]([C@H](O)[C@H](Cc2ccccc2)NC(=O)OC(C)(C)C)NCc2ccc(cc2)OCCOCCNC1=O | 
14 | 242 |  | COc1ccc(CN[C@@H](C(=O)N[C@@H]2c3ccccc3C[C@H]2O)[C@H](O)[C@H](Cc2ccccc2)NC(=O)[C@@H](NC(=O)OCc2ccccc2)C(C)C)cc1 | Ki [8]: 9.5 nM; IC50 (MT4 [9]): 843 nM; solubility [7]: < 10 µM; AUC [4]: 82.5 µM·h; IC50 (Cathepsin D): > 10000 nM
15 | 198 |  | CC(C)[C@@H]1NC(=O)[C@@H]([C@H](O)[C@H](Cc2ccccc2)NC(=O)O[C@H]2CCOC2)NCc2ccc(cc2)OCCOCCOCCNC1=O | 
16 | 157 | 8.2 | CC(C)[C@@H]1NC(=O)[C@@H]([C@H](O)[C@H](Cc2ccccc2)NC(=O)O[C@H]2CCOC2)NCc2ccc(cc2)OCCOCCNC1=O | 
17 | 60 |  | CC(C)[C@H](NC(=O)OCc1ccccc1)C(=O)N[C@@H](Cc1ccccc1)[C@@H](O)[C@H]1NCc2cccc(c2)OCCOCCNC(=O)[C@H](C(C)C)NC1=O | 
18 | 52 |  | CC(C)[C@H](NC(=O)OCc1ccccc1)C(=O)N[C@@H](Cc1ccccc1)[C@@H](O)[C@H]1NCc2ccc(cc2)OCCOCCOCCOCCNC(=O)[C@H](C(C)C)NC1=O | 
19 | 29 |  | COc1ccc(CN[C@@H](C(=O)N[C@H](C(=O)NCc2nc3ccccc3[nH]2)C(C)C)[C@H](O)[C@H](Cc2ccccc2)NC(=O)[C@@H](NC(=O)OCc2ccccc2)C(C)C)cc1 | solubility [7]: < 10 µM; AUC [4]: < 0.4 µM·h
20 | 29 |  | CC(C)[C@H](NC(=O)OCc1ccccc1)C(=O)N[C@@H](Cc1ccccc1)[C@@H](O)[C@H]1NCc2cccc(c2)OCCCCNC(=O)[C@H](C(C)C)NC1=O | 

Reference: ChEMBL document CHEMBL1129607, “Paracyclophanes: a novel class of water-soluble inhibitors of HIV proteinase” (J Med Chem, 1996)
